Laboratory results reported in ChEMBL document CHEMBL4513216, “Probing the Open Global Health Chemical Diversity Library for Multistage-Active Starting Points for Next-Generation Antimalarials” (ACS Infect Dis, 2020).

Test: Toxicity liver stage against HepG2, at 10uM
Type: cell-based
Parameters: test concentration 10 uM, cell line HepG2-A16-CD81EGFP
Details: human, HepG2-A16-CD81EGFP cells; read-out: INHIBITION
Summary of the method: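 Uninfected HepG2-A16-CD81EGFP cells, 3 × 10^3 per well, 1536-well, plated on prespotted compound at 10 μM final, parasite-free screening media added to match infected plates; puromycin 10 μM positive, DMSO 0.5% negative; run in parallel with 48 h PbLuc assay at 37 °C, 5% CO2; viability by CellTiter-Glo luminescence, normalized to controls.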
Work on c1cnc(NCc2cncc3c2CCN(Cc2cccs2)C3)nc1 yielded a cytotoxicity at 10 µM of 7.33%.
Compound Cc1cc(CN2CCCC(Cn3cncn3)C2)on1 (stereo not given) has a cytotoxicity at 10 µM of -25.2%.
CC(CC#N)N(C)Cc1ccc(F)cc1F (stereo not given) gave a cytotoxicity at 10 µM of 6.03%.
Compound Cc1cc(C)n(-c2cncc(NCCC(=O)NC(C)C)n2)n1 has a cytotoxicity at 10 µM of 1.06%.
Compound CCN(CC)C(=O)c1ccc(Cl)c(NC(=O)c2csnn2)c1 has a cytotoxicity at 10 µM of 7.3%.
Work on Cc1nc[nH]c1CN(Cc1ccccc1F)C1CC(C)(C)NC(C)(C)C1 yielded a cytotoxicity at 10 µM of -3.41%.
In the case of COc1cccc(C(CO)NC(=O)Cc2cccc(C)c2)c1 (stereo not given), the cytotoxicity at 10 µM is reported as 4.53%.
CC(C)c1nc(N2CCN3CCCC3C2)c2cnn(C)c2n1 (stereo not given) showed a cytotoxicity at 10 µM of -11.9%.
For Cc1cnc(C(=O)N2C[C@@H]3CC[C@H]2CN(c2cnccn2)C3)cn1, the cytotoxicity at 10 µM was 10.1%.
O=S(=O)(NCC1COCc2c(-c3ccncc3)nnn2C1)C1CC1 (stereo not given) gave a cytotoxicity at 10 µM of -80.9%.
With CCc1nc(C(=O)N(CC)CC(=O)Nc2cc(Cl)ccc2C)c[nH]1 the cytotoxicity at 10 µM was 8.44%.
Cc1nc(NS(=O)(=O)c2ccc(F)c(Br)c2)no1 gave a cytotoxicity at 10 µM of 6.04%.
In the case of COc1ccc(Br)c(C(=O)N2CCC(c3n[nH]c(C4CC4)n3)CC2)c1, the cytotoxicity at 10 µM is reported as -1.44%.
In the case of Cc1cccc(COc2ccc(C(C)NS(N)(=O)=O)cc2)c1 (stereo not given), the cytotoxicity at 10 µM is reported as -6.96%.
For COc1ccc(C(=O)Nc2cccc(C(N)=O)c2)c(OC)n1, the cytotoxicity at 10 µM was -9.2%.
With CNC(=O)CNCc1c[nH]nc1-c1cc2ccccc2o1 the cytotoxicity at 10 µM was 6.7%.
CC(C)c1noc(CN2CCOCC2C)n1 (stereo not given) showed a cytotoxicity at 10 µM of 3.95%.
Compound CCN(Cc1nc2c(cnn2C)c(=O)[nH]1)c1ccccc1 has a cytotoxicity at 10 µM of -7.36%.
With Cc1nc(C2CCCN2CC(=O)N(C)Cc2ccsc2)no1 (stereo not given) the cytotoxicity at 10 µM was -8.21%.
With O=C(CCc1cccs1)N1CCCC(N2CCNC2=O)C1 (stereo not given) the cytotoxicity at 10 µM was -6.7%.
In the case of CC(=O)NCC(=O)NCC1(O)CCN(c2cnccn2)C1 (stereo not given), the cytotoxicity at 10 µM is reported as 7.89%.
Work on c1ccc(CN2C[C@H]3CCC[C@@]3(COCC3CCOCC3)C2)nc1 yielded a cytotoxicity at 10 µM of 1.49%.
With COC(=O)C(C)CN(C)S(=O)(=O)c1c(Br)cc2[nH]c(=O)oc2c1Cl (stereo not given) the cytotoxicity at 10 µM was 8.73%.
With COc1cccc(CNCCc2cc(F)cc3c2OCOC3)c1 the cytotoxicity at 10 µM was -23.1%.
Compound Cc1ccc(CN2C[C@H](NC(=O)c3nccn3C)[C@H]3OCCC[C@H]32)o1 has a cytotoxicity at 10 µM of -85%.
With c1ccc(NCc2ccsc2)c(Cn2cncn2)c1 the cytotoxicity at 10 µM was 1.42%.
With NC(=O)C1CCCN1C(=O)c1cc(C2CC2)nc2ccc(F)cc12 (stereo not given) the cytotoxicity at 10 µM was 1.75%.
CC(c1nc(C2CC2)no1)N1CCN(CCc2ccncc2)CC1 (stereo not given) gave a cytotoxicity at 10 µM of -5.65%.
With CNC(=O)C1CNCCN1C(=O)c1ccc(C(F)(F)F)nc1C (stereo not given) the cytotoxicity at 10 µM was -4.7%.
For O=C(CCc1cc2n(n1)CCCN(CCc1ccccc1)C2)NC1CC1, the cytotoxicity at 10 µM was 12%.
O=C(O)C1(Cc2ccc(F)cc2)CCCN(Cc2ccncc2)C1 (stereo not given) showed a cytotoxicity at 10 µM of -0.566%.
For CCOc1ccccc1C(=O)N1CC(=O)N(C2CCC2)CC(O)C1 (stereo not given), the cytotoxicity at 10 µM was 2.55%.
With COCCC(=O)N(Cc1ccccn1)Cc1ccccc1C the cytotoxicity at 10 µM was 2.14%.
In the case of CC(C)NC(=O)[C@H]1C[C@@H]2[C@@H](C1)OCCN2Cc1cnn(C)c1, the cytotoxicity at 10 µM is reported as 5.68%.
Compound O=C(NCCNc1ncccn1)Nc1cc(C(F)(F)F)c[nH]c1=O has a cytotoxicity at 10 µM of -4.69%.
Work on CS(=O)(=O)N1CCCC12CCCN(S(=O)(=O)c1cccc(F)c1)C2 (stereo not given) yielded a cytotoxicity at 10 µM of 0.88%.
In the case of Cc1nn(C)c2nc(NC(C)c3n[nH]c(=O)[nH]3)sc12 (stereo not given), the cytotoxicity at 10 µM is reported as 4.91%.
Work on Cc1c(C)n(CC(O)CN2CCC(O)CC2)c2c(Cl)cccc12 (stereo not given) yielded a cytotoxicity at 10 µM of -13.9%.
Compound C[C@@H]1C(=O)NC[C@H]2CN(CCc3ccccc3)C[C@H]21 has a cytotoxicity at 10 µM of 5.45%.
COCCCC(=O)NCc1cccc(NC(N)=O)c1 gave a cytotoxicity at 10 µM of 0.808%.
With CN(Cc1ccc2c(c1)OCO2)Cc1nc(-c2ccco2)no1 the cytotoxicity at 10 µM was -1.64%.
For O=C(NCc1ccoc1)Nc1cc(C(F)(F)F)c[nH]c1=O, the cytotoxicity at 10 µM was -0.779%.
For CN(C)C(=O)c1cccc(NC(=O)N(CCO)Cc2ccsc2)c1, the cytotoxicity at 10 µM was -13.4%.
CCC(=O)N1CCCC(c2nc(-c3cccnn3)no2)C1 (stereo not given) showed a cytotoxicity at 10 µM of -6.45%.
In the case of Cc1nnc2n1CCN(C(=O)CN1C(=O)CCOc3ccccc31)C2, the cytotoxicity at 10 µM is reported as 4.48%.
